Where “and” joins values, the source holds several entries; their conditions need not be identical. Equal values may be shown once.
What was measured:
[1] = test system: Rattus norvegicus; experiment: Inhibition of plasma triglycerides in normolipidemic rats after 2 hr of 50 mg/kg oral dosing; format: functional
How it was run: (§1)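 Overnight-fasted normolipidemic rats received a single oral dose in cornstarch vehicle. Blood was drawn at 2, 6 and 24 h post-dose and assayed for triglycerides and total cholesterol, with free access to food after the 6 h sample. Value is mean percent inhibition versus a separate vehicle-treated group, unpaired t test p < 0.05, NS = no significant change, N = 6.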

[2] = test system: Canis familiaris; experiment: Inhibition of plasma total cholesterol in the normolipidemic dogs after day 3 of oral administration of 1 mg/kg/day.; format: functional, Canis lupus familiaris
How it was run: (§2)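 Normolipidemic dogs dosed once daily for 4 days by oral gavage, compound suspended in cornstarch vehicle. Plasma sampled 24 h after dosing on days 0, 2, 3 and 4, assayed for triglycerides and total cholesterol (mg/dL). Mean percent inhibition versus day-0 level is given for treated dogs; n = 6 per group; significance by one-way ANOVA, p < 0.05.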

[3] = test system: Rattus norvegicus; experiment: Inhibition of plasma triglycerides in normolipidemic rats after 6 hr of 10 mg/kg oral dosing; format: functional; how it was run: as §1
[4] = test system: Rattus norvegicus; experiment: Hepatic triglyceride content in Normolipidemic rat liver for 5 mg/kg of dose of the compound; format: functional
How it was run: (§3)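 Normolipidemic rats dosed orally, with vehicle controls. Liver cholesterol and triglyceride are reported as mg/g of liver, and liver weight in g. For the reversibility set, dosing was 5 mg/kg for 5 days, with livers analysed after treatment and again 6 days after treatment withdrawal.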

[5] = test system: Canis familiaris; experiment: Inhibition of plasma total triglycerides in the normolipidemic dogs after day 4 of oral administration of 1 mg/kg/day.; format: functional, Canis lupus familiaris
[6] = test system: Rattus norvegicus; experiment: Inhibition of plasma triglycerides in normolipidemic rats after 6 hr of 50 mg/kg oral dosing; format: functional; how it was run: as §1
[7] = test system: Rattus norvegicus; experiment: Inhibition of total cholesterol in normolipidemic rats after 6 hr of 50 mg/kg oral dosing; format: functional; details: 50 mg/kg; how it was run: as §1
[8] = test system: Canis familiaris; experiment: Inhibition of plasma total cholesterol in the normolipidemic dogs after day 3 of oral administration of 5 mg/kg/day.; format: functional, Canis lupus familiaris; how it was run: as §2
[9] = test system: Canis familiaris; experiment: Inhibition of plasma total triglycerides in the normolipidemic dogs after day 0 of oral administration of 1 mg/kg/day.; format: functional, Canis lupus familiaris; how it was run: as §2
[10] = test system: Rattus norvegicus; experiment: Hepatic cholesterol content in Normolipidemic rat liver for 0.5 mg/kg of dose of the compound; format: functional; how it was run: as §3
[11] = molecular target: T1, Microsomal triglyceride transfer protein large subunit (Homo sapiens, UniProt P55157); experiment: In vitro inhibitory activity against MTP using MTP transfer assay
T1 sequence (P55157 whole entry): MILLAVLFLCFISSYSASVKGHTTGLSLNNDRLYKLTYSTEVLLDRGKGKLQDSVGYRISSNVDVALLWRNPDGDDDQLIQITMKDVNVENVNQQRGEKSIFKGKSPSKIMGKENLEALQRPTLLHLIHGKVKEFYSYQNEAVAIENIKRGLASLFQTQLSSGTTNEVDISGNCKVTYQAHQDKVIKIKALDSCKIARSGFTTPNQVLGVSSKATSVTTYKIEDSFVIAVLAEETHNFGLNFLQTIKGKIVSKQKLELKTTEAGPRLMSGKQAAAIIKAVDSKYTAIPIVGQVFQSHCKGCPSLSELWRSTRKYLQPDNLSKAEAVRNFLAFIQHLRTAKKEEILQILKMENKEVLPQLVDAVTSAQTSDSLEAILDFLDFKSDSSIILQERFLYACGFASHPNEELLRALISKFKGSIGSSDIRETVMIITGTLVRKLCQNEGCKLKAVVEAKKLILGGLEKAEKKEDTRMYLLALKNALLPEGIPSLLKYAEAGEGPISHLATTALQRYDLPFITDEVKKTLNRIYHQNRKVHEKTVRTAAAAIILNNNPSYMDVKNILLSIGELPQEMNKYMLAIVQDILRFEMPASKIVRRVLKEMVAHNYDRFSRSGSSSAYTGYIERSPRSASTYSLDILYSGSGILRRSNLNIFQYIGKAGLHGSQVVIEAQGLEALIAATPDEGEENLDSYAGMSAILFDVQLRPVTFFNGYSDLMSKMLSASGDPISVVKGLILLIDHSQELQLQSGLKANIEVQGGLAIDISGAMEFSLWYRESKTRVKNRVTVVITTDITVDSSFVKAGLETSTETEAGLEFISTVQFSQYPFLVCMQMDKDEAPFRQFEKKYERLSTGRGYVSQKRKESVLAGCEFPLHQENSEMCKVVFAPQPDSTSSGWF

[12] = test system: Canis familiaris; experiment: Inhibition of plasma total triglycerides in the normolipidemic dogs after day 0 of oral administration of 2.5 mg/kg/day.; format: functional, Canis lupus familiaris; how it was run: as §2
[13] = test system: Canis familiaris; experiment: Inhibition of plasma total triglycerides in the normolipidemic dogs after day 3 of oral administration of 2.5 mg/kg/day.; format: functional, Canis lupus familiaris
[14] = test system: Rattus norvegicus; experiment: Inhibition of plasma triglycerides in normolipidemic rats after 6 h of 5 mg/kg oral dosing; format: functional; how it was run: as §1
[15] = test system: Rattus norvegicus; experiment: Inhibition of plasma triglycerides in normolipidemic rats after 24 hr of 50 mg/kg oral dosing; format: functional; how it was run: as §1
[16] = test system: Rattus norvegicus; experiment: Total liver weight in Normolipidemic rat liver for 0.5 mg/kg of dose of the compound; format: functional; how it was run: as §3
[17] = test system: Canis familiaris; experiment: Inhibition of plasma total cholesterol in the normolipidemic dogs after day 4 of oral administration of 2.5 mg/kg/day; format: functional, Canis lupus familiaris; how it was run: as §2
[18] = organism: Rattus norvegicus; experiment: Hepatic cholesterol content in Normolipidemic rat liver after treatment.; format: functional; how it was run: as §3
[19] = test system: Canis familiaris; experiment: Inhibition of plasma total triglycerides in the normolipidemic dogs after day 2 of oral administration of 2.5 mg/kg/day.; format: functional, Canis lupus familiaris; how it was run: as §2
[20] = test system: Rattus norvegicus; experiment: Inhibition of total cholesterol in normolipidemic rats after 2 hr of 50 mg/kg oral dosing; format: functional; details: 50 mg/kg; how it was run: as §1
[21] = test system: Canis familiaris; experiment: Inhibition of plasma total cholesterol in the normolipidemic dogs after day 0 of oral administration of 1 mg/kg/day.; format: functional, Canis lupus familiaris; how it was run: as §2
[22] = test system: Canis familiaris; experiment: Inhibition of plasma total cholesterol in the normolipidemic dogs after day 2 of oral administration of 2.5 mg/kg/day.; format: functional, Canis lupus familiaris; how it was run: as §2
[23] = test system: Canis familiaris; experiment: Inhibition of plasma total cholesterol in the normolipidemic dogs after day 4 of oral administration of 1 mg/kg/day; format: functional, Canis lupus familiaris; how it was run: as §2
[24] = test system: Canis familiaris; experiment: Inhibition of plasma total triglycerides in the normolipidemic dogs after day 3 of oral administration of 1 mg/kg/day.; format: functional, Canis lupus familiaris
[25] = test system: Rattus norvegicus; experiment: Total liver weight in Normolipidemic rat liver for 5 mg/kg of dose of the compound; format: functional; how it was run: as §3
[26] = test system: Canis familiaris; experiment: Inhibition of plasma total cholesterol in the normolipidemic dogs after day 2 of oral administration of 5 mg/kg/day.; format: functional, Canis lupus familiaris; how it was run: as §2
[27] = test system: Rattus norvegicus; experiment: Inhibition of plasma triglycerides in normolipidemic rats after 24 hr of 10 mg/kg oral dosing; no significant change; format: functional, organism-based; parameters: dose 10 mg/kg; how it was run: as §1
[28] = test system: Canis familiaris; experiment: Inhibition of plasma total triglycerides in the normolipidemic dogs after day 0 of oral administration of 5 mg/kg/day.; format: functional, Canis lupus familiaris; how it was run: as §2
[29] = organism: Rattus norvegicus; experiment: Hepatic cholesterol content in Normolipidemic rat liver after washout.; format: functional; how it was run: as §3
[30] = test system: Rattus norvegicus; experiment: Inhibition of plasma triglycerides in normolipidemic rats after 2 hr of 10 mg/kg oral dosing; format: functional; how it was run: as §1
[31] = test system: Canis familiaris; experiment: Inhibition of plasma total triglycerides in the normolipidemic dogs after day 4 of oral administration of 2.5 mg/kg/day; format: functional, Canis lupus familiaris
[32] = test system: Rattus norvegicus; experiment: Hepatic triglyceride content in Normolipidemic rat liver for 1 mg/kg of dose of the compound; format: functional; how it was run: as §3
[33] = test system: Canis familiaris; experiment: Inhibition of plasma total triglycerides in the normolipidemic dogs after day 2 of oral administration of 1 mg/kg/day.; format: functional, Canis lupus familiaris; how it was run: as §2
[34] = test system: Canis familiaris; experiment: Inhibition of plasma total cholesterol in the normolipidemic dogs after day 2 of oral administration of 1 mg/kg/day.; format: functional, Canis lupus familiaris; how it was run: as §2
[35] = test system: Rattus norvegicus; experiment: Hepatic cholesterol content in Normolipidemic rat liver for 1 mg/kg of dose of the compound; format: functional; how it was run: as §3
[36] = organism: Rattus norvegicus; experiment: Hepatic triglyceride content in Normolipidemic rat liver after washout.; format: functional; how it was run: as §3
[37] = test system: Rattus norvegicus; experiment: Hepatic cholesterol content in Normolipidemic rat liver for 5 mg/kg of dose of the compound; format: functional; how it was run: as §3
[38] = test system: Rattus norvegicus; experiment: Hepatic triglyceride content in Normolipidemic rat liver for 0.5 mg/kg of dose of the compound; format: functional; how it was run: as §3
[39] = test system: Canis familiaris; experiment: Inhibition of plasma total cholesterol in the normolipidemic dogs after day 0 of oral administration of 2.5 mg/kg/day.; format: functional, Canis lupus familiaris; how it was run: as §2
[40] = organism: Rattus norvegicus; experiment: Hepatic triglyceride content in Normolipidemic rat liver after treatment.; format: functional; how it was run: as §3
[41] = test system: Canis familiaris; experiment: Inhibition of plasma total cholesterol in the normolipidemic dogs after day 0 of oral administration of 5 mg/kg/day.; format: functional, Canis lupus familiaris; how it was run: as §2
[42] = test system: Canis familiaris; experiment: Inhibition of plasma total triglycerides in the normolipidemic dogs after day 4 of oral administration of 5 mg/kg/day; format: functional, Canis lupus familiaris
[43] = test system: Canis familiaris; experiment: Inhibition of plasma total triglycerides in the normolipidemic dogs after day 3 of oral administration of 5 mg/kg/day.; format: functional, Canis lupus familiaris
[44] = test system: Rattus norvegicus; experiment: Inhibition of plasma triglycerides in normolipidemic rats after 2 hr of 5 mg/kg oral dosing; format: functional; how it was run: as §1
[45] = test system: Canis familiaris; experiment: Inhibition of plasma total cholesterol in the normolipidemic dogs after day 4 of oral administration of 5 mg/kg/day; format: functional, Canis lupus familiaris; how it was run: as §2
[46] = test system: Canis familiaris; experiment: Inhibition of plasma total cholesterol in the normolipidemic dogs after day 3 of oral administration of 2.5 mg/kg/day.; format: functional, Canis lupus familiaris; how it was run: as §2
[47] = test system: Canis familiaris; experiment: Inhibition of plasma total triglycerides in the normolipidemic dogs after day 2 of oral administration of 5 mg/kg/day.; format: functional, Canis lupus familiaris; how it was run: as §2
[48] = test system: Rattus norvegicus; experiment: Total liver weight in Normolipidemic rat liver for 1 mg/kg of dose of the compound; format: functional; how it was run: as §3

COC(=O)N[C@H]1Cc2ccc(NC(=O)c3cccc(C)c3-c3ccc(C(F)(F)F)cc3)cc2C1
Reduction [1]: 81% | Lipid level [2]: 101 mg/dL | Reduction [3]: 68% | Hepatic triglyceride [4]: 17.7 mg/g | Lipid level [5]: 45 mg/dL | Reduction [6]: 71% | Reduction [7]: 52% and 58% and 47% | Lipid level [8]: <68 mg/dL | Lipid level [9]: 46 mg/dL | Hepatic cholesterol [10]: 1.4 mg/g | IC50 [11]: 70 nM | Lipid level [12]: 59 mg/dL | Lipid level [13]: <25 mg/dL | Reduction [14]: 59% | Reduction [15]: 63% | Total liver weight [16]: 9.13 g | Lipid level [17]: <57 mg/dL | Hepatic cholesterol [18]: <2.76 mg/g | Lipid level [19]: <32 mg/dL | Reduction [20]: 33% and 41% and 30% | Lipid level [21]: 110 mg/dL | Lipid level [22]: <90 mg/dL | Lipid level [23]: <89 mg/dL | Lipid level [24]: 48 mg/dL | Total liver weight [25]: 9.79 g | Lipid level [26]: <87 mg/dL | NS [27]: no significant change | Lipid level [28]: 48 mg/dL | Hepatic cholesterol [29]: 1.12 mg/g | Reduction [30]: 84% | Lipid level [31]: <23 mg/dL | Hepatic triglyceride [32]: 8.16 mg/g | Lipid level [33]: 42 mg/dL | Lipid level [34]: 103 mg/dL | Hepatic cholesterol [35]: 2.01 mg/g | Hepatic triglyceride [36]: 2.38 mg/g | Hepatic cholesterol [37]: 3.09 mg/g | Hepatic triglyceride [38]: 4.61 mg/g | Lipid level [39]: 113 mg/dL | Hepatic triglyceride [40]: <13.6 mg/g | Lipid level [41]: 124 mg/dL | Lipid level [42]: <12 mg/dL | Lipid level [43]: <16 mg/dL | Reduction [44]: 78% | Lipid level [45]: <54 mg/dL | Lipid level [46]: <76 mg/dL | Lipid level [47]: <22 mg/dL | Total liver weight [48]: 9.6 g

Source: ChEMBL document CHEMBL1134325, “Diaminoindanes as microsomal triglyceride transfer protein inhibitors” (J Med Chem, 2001)
